Source: PMC3743796 (Open journal of clinical diagnostics, 2013)
No end group written: not given here.

Legend:
[1] = test system: endothelial and tumor cells; assay: Cell migration/invasion assays, endothelial and tumor cells; type: cell-based, human; details: SCNH2 10 pM, APL-13 10 nM, SM inhibitors 10 μM, n = 3
Summary of the method: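 Chemotaxis plates: agonist peptides and 10 μM small-molecule inhibitors or 100 μg/ml immune IgG in FBS-free medium in the lower wells; 8000-10,000 cells/well (e.g. HUVEC) in FBS-free medium on the upper membrane, uncoated for migration or rat-tail collagen I-coated for invasion. Incubated 5-24 h at 37 °C/5% CO2/100% humidity. Membranes methanol-fixed, stained with 0.5% crystal violet, upper cells removed, underside cells photographed and counted.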

[2] = test system: p44/42 MAPK signaling pathway in MCF-7 cells
[3] = test system: p44/42 MAPK in HMEC-1 cells
[4] = test system: SCNH2 receptor in enriched MB435 cells; assay: FACS binding inhibition assay with bSCNH2/SA488, enriched MB435; set-up: species or system human; details: enriched MB435, 50 μM peptide, 5 μM bSCNH2 + 10 μg/ml SA488, FACS
rat aortic rings = assay: Rat aortic ring assay; type: cell-based; details: 6 days, p < 0.05
[5] = test system: P-p44/42 MAPK in NMuMG cells; assay: Western blot, phosphorylation of p44/42 MAPK in NMuMG; type: cell-based, murine; details: maximum of dose response
HUVEC cells = assay: Cell migration assay, HUVEC; type: cell-based, human; details: for peptide response hierarchy in molar potency for mediating cell movement: HUVEC migration
Summary of the method: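 Transwell-type chemotaxis plate with uncoated membrane. Test peptides and VEGF-A, at a range of concentrations, in FBS-free medium in bottom wells; 8000–10,000 HUVEC/well in FBS-free medium on top. Incubated 5–24 h at 37°C/5% CO2/100% humidity. Membranes methanol-fixed 5 min and stained with 0.5% crystal violet; upper cells removed. Bottom adherent cells photographed and counted.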

[6] = test system: P-PI3K/Akt in NMuMG cells; assay: Western blot, phosphorylation of PI3K/Akt in NMuMG; type: cell-based, murine; details: maximum of dose response
[7] = test system: CAM of 10-day-old shell-less embryos; assay: Chorioallantoic membrane in chick embryo; type: in vivo; details: 66 hours
[8] = test system: PI3K/Akt and p44/42 MAPK signaling pathways; assay: CTX/PTX sensitivity assay; type: cell-based
PI3K/Akt in MCF-7 cells = assay: Western blot, peptide-induced PI3K/Akt phosphorylation in MCF-7; type: cell-based, human
PI3K/Akt in HMEC-1 cells = assay: Western blot, peptide-induced PI3K/Akt phosphorylation in HMEC-1; type: cell-based, human

c1cc(CN2CCCNCCNCCCNCC2)ccc1CN1CCCNCCNCCCNCC1 [AMD3100]
suppression of SCNH2 and APL-13 induced cell migration and invasion [1]: effectively suppressed

N#CC(=C(/N)Sc1ccccc1N)/C(C#N)=C(/N)Sc1ccccc1N [U0126]
suppression of APL-13 induced phosphorylation of p44/42 MAPK [2]: 97% | suppression of SCNH2 induced phosphorylation of p44/42 MAPK [2]: 97% | suppression of SCNH2 and APL-13 induced cell migration and invasion [1]: effectively suppressed | suppression of APL-13 induced phosphorylation of p44/42 MAPK [3]: 95% | suppression of SCNH2 induced phosphorylation of p44/42 MAPK [3]: 98%

gastrin-releasing peptide (VPLPAGGGTVLTKMYPRGNHWAVGHLM-NH2; UniProt P07492 24-50, looked up) [GRP]
block of the binding of bSCNH2 [4]: ineffective

Apelin-13 [APL-13]
block of the binding of bSCNH2 [4]: ineffective | concentration inducing maximal vessel sprouting (rat aortic rings): 10 nM | maximum P-p44/42 MAPK compared to the control [5]: 5 folds | peptide response hierarchy in molar potency for mediating cell movement (HUVEC cells): SCNH2 > VEGF-A > APL-13 | maximal stimulating concentration (HUVEC cells; cell migration, dose-response on HUVEC): 10 nM | maximum P-PI3K/Akt compared to the control [6]: 8 folds | neovascularization at all of the tested concentrations ([7]; angiogenic index, p < 0.005): dramatically induced neovascularization | concentration inducing the maximum neovascularization ([7]; p < 0.005, no statistical difference to VEGF-A at 1 nM): 100 nM | effect of CTX on peptide signaling (kinase activation) ([8]; CTX treatment, Western blot): indifferent | effect of PTX on peptide signaling (kinase activation) ([8]; PTX pretreatment overnight, 100 pM peptide 10 min): sensitive

O=c1cc(N2CCOCC2)oc2c(-c3ccccc3)cccc12 [LY294002]
suppression of SCNH2 and APL-13 induced cell migration and invasion [1]: effectively suppressed | block of APL-13 induced phosphorylation of PI3K/Akt (PI3K/Akt in MCF-7 cells): 75% | block of SCNH2 induced phosphorylation of PI3K/Akt (PI3K/Akt in MCF-7 cells): 93% | inhibition of APL-13 induced phosphorylation of PI3K/Akt (PI3K/Akt in HMEC-1 cells): 98% | inhibition of SCNH2 induced phosphorylation of PI3K/Akt (PI3K/Akt in HMEC-1 cells): 96%

CC(C)(C)Cn1c(N)nc2ccc(-c3[nH]c(C(C)(C)C)nc3-c3ccc(F)cc3)nc21 [LY2228820]
suppression of SCNH2 and APL-13 induced cell migration and invasion [1]: effectively suppressed

adrenomedullin [AM]
block of the binding of bSCNH2 [4]: ineffective

arginine vasopressin [AVP]
block of the binding of bSCNH2 [4]: ineffective

vascular endothelial growth factor A [VEGF-A]
peptide response hierarchy in molar potency for mediating cell movement (HUVEC cells): SCNH2 > VEGF-A > APL-13

oxytocin [OXT]
block of the binding of bSCNH2 [4]: ineffective

luteinizing hormone-releasing hormone [LHRH]
block of the binding of bSCNH2 [4]: ineffective
